Laboratory results from ChEMBL document CHEMBL3352295, “Neuroprotective Xanthones from the Root Bark of Cudrania tricuspidata” (J Nat Prod, 2014).

tested on: not listed separately; test: Neuroprotective activity against 6-hydroxydopamine-induced human SH-SY5Y cell death after 24 hrs by MTT assay; format: functional, cell-based
In short: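 SH-SY5Y cells seeded at 2 × 10^4 cells/well, grown 24 h, then exposed to 100 μM 6-OHDA together with test compounds (at least four concentrations) for 24 h. Viability by MTT (0.5 mg/mL in PBS, 37 °C, 4 h), formazan dissolved in DMSO, absorbance 540 nm. EC50 = half-maximal protection, from semilog concentration–effect plot; triplicate, mean ± SD; curcumin positive control.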

Point of comparison: CC1Oc2cc3oc4c5c(c(O)cc4c(=O)c3c(O)c2C1(C)C)OC(C)(C)C(O)C5 (stereo not given), EC50 2.2 µM. Against it:
- C=CC(C)(C)c1c(O)cc(O)c2c(=O)c3c(CC(O)C(=C)C)c(O)c(O)cc3oc12 (stereo not given) — 7.5-fold higher, 16.6 µM
- CC1(C)C=Cc2c(cc(O)c3c(=O)c4c5c(ccc4oc23)OC(C)(C)C=C5)O1 — 2-fold higher, 4.5 µM
- CC1(C)C=Cc2c(cc(O)c3c(=O)c4cc(O)ccc4oc23)O1 [NIGROLINEAXANTHONE F] — 7-fold higher, 15.5 µM
- C=CC(C)(C)c1c(OC)cc(O)c2c(=O)c3c(CC(O)C(=C)C)c(O)c(O)cc3oc12 (stereo not given) — within 1.5-fold, 2.3 µM
- CC(C)=CCc1c(O)c(O)cc2c(=O)c3c4c(c(O)cc3oc12)C(C)(C)C(C)O4 (stereo not given) — within 1.5-fold, 2.4 µM
- C=CC(C)(C)c1c(O)cc(O)c2c(=O)c3c(cc(O)c4oc(C(=C)C)cc43)oc12 — 2.8-fold lower, 0.8 µM
- COc1cc(/C=C/C(=O)CC(=O)/C=C/c2ccc(O)c(OC)c2)ccc1O [CURCUMIN] — 2.7-fold higher, 6 µM
- C=CC(C)(C)c1c(O)cc(O)c2c(=O)c3ccc(O)c(OC)c3oc12 — 3.1-fold lower, 0.7 µM
- CC(C)=CCc1c2c(c(O)c3c(=O)c4ccc(O)c(O)c4oc13)C(C)(C)C(C)O2 (stereo not given) — within 1.5-fold, 3 µM
- C=CC(C)(C)c1c(O)cc2oc3c(CC=C(C)C)c(O)c(O)cc3c(=O)c2c1O [CUDRAXANTHONE L] — 3.7-fold higher, 8.2 µM
- CC1(C)C=Cc2c(cc(O)c3c(=O)c4cccc(O)c4oc23)O1 — 2.3-fold higher, 5.1 µM
- C=CC(C)(C)c1c(O)cc(O)c2c(=O)c3c(CC(=O)C(=C)C)c(OC)c(O)cc3oc12 — 3.3-fold higher, 7.2 µM

tested on: SH-SY5Y; test: Ratio of curcumin EC50 to compound EC50 for neuroprotective activity against 6-hydroxydopamine-induced human SH-SY5Y cell death after 24 hrs by MTT assay; format: functional
In short: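 SH-SY5Y cells seeded at 2 × 10^4 cells/well and grown 24 h. Cells then received 100 μM 6-OHDA together with test samples at ≥4 concentrations for a further 24 h. Viability was read by MTT (0.5 mg/mL in PBS, 37 °C, 4 h), with formazan dissolved in DMSO and read at 540 nm. EC50 (half-maximal protection) was taken from semilog plots, triplicate, mean ± SD. Curcumin was the reference.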

Point of comparison: C=CC(C)(C)c1c(O)cc(O)c2c(=O)c3c(cc(O)c4oc(C(=C)C)cc43)oc12, “Ratio EC50” value 7. Against it:
- C=CC(C)(C)c1c(O)cc(O)c2c(=O)c3ccc(O)c(OC)c3oc12 — the same, 7
